Measurements from different studies.
Lines come from different studies, so protocols differ. Converted amounts (≈) assume the structure as drawn.

Structure (SMILES)	target or system	test	test system	conditions	quantity	result
Sc1ncnc2nc[nH]c12	Influenza A virus	viral replication, inhibitor, ELISA	MDCK, H1N1	24 h	IC50	11.3 µM
CC1=CC(=O)c2c(O)cccc2C1=O	HuCC-A1	cell growth or viability, MTT			IC50	10.8 µM
COC(=O)OCOc1c2n(ccc1=O)N([C@@H]1c3ccccc3SCc3c1ccc(F)c3F)[C@@H]1COCCN1C2=O	Influenza A virus	viral replication, inhibitor	H1N1 PR/8		EC50	0.00757 µM
N.N.[Cl][Pt][Cl]	SU-DHL-8	cell growth or viability, ATP luminescence		10 µM, 72 h	inhibition	100%
O=C1c2ccccc2-c2c3c(cc4ccnc1c24)OCO3	HuCC-A1	cell growth or viability, MTT		75 h	IC50	10 µM
CC(=O)NC[C@H]1CN(c2ccc(N3CCOCC3)c(F)c2)C(=O)O1	Enterococcus	microbial growth, broth dilution	VRE		MIC	2 µg/mL (≈ 5.93 µM)
N=C(CC(O)c1cc2c(F)cc(F)cc2c2cc(C(F)(F)F)ccc12)Nc1ccc(F)c(F)c1 (stereo not shown)	Plasmodium knowlesi	parasite growth, SYBR Green			IC50	0.0024 µM
NC(=O)c1nc(F)c[nH]c1=O	Influenza A virus	viral replication, inhibitor	MDCK, H1N1 WSN		EC50	1.57 µM
O=c1[nH]c(=O)n([C@H]2C[C@H](O)[C@@H](CO)O2)cc1F	Influenza A virus	viral replication, inhibitor, ELISA	MDCK, H1N1	24 h	IC50	30.2 µM
N=C(CC(O)c1cc2c(F)cc(F)cc2c2cc(C(F)(F)F)ccc12)Nc1cccc(F)c1 (stereo not shown)	Plasmodium knowlesi	parasite growth, SYBR Green			IC50	0.0064 µM
O=c1c2ccccc2[se]n1-c1ccccc1	Enterovirus A	viral replication	Vero, EV71	48 h	IC50	7.1 µM
Nc1ncn([C@@H]2O[C@H](CO)[C@@H](O)[C@H]2O)c(=O)n1	Influenza A virus	viral replication, inhibitor, ELISA	MDCK, H1N1	24 h	IC50	3.42 µM
CC[C@H](C)C[C@H](C)CCCCCCCCC(=O)N[C@H]1C[C@@H](O)[C@@H](NCCN)NC(=O)[C@@H]2[C@@H](O)CCN2C(=O)[C@H]([C@H](O)CCN)NC(=O)[C@H]([C@H](O)[C@@H](O)c2ccc(O)cc2)NC(=O)[C@@H]2C[C@@H](O)CN2C(=O)[C@H]([C@@H](C)O)NC1=O	Pichia kudriavzevii	microbial growth, broth dilution	ATCC14243	48 h	MIC	4 µg/mL (≈ 3.66 µM)
